Reference: PMC7985749 (CNS Drugs, 2021)

Columns and labels:
[1] = Safety and tolerability, all study stages; assay type: in vivo, human
[2] = 28-day GLP toxicology study in rats; conditions: rat, in vivo, oral
[3] = Neuropsychological assessments; assay type: in vivo, human; conditions: SAD, MAD, or CSF cohorts
In short: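 Tests were VAS, LSEQ, WCST and Sternberg, run within the neurological evaluation. The trial was single-centre, randomized, double-blind and placebo-controlled in healthy volunteers. Dosing was oral: single doses of 0.2–4 mg (young males), 5 daily doses of 0.2–4 mg/day (young males and females), or 2.5 mg/day for 5 days (older adults). Assessments followed the scheduled timepoints.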

[4] = Adverse events / TEAEs, SAD cohort; assay type: in vivo, human
KDM1A = KDM1A (Homo sapiens, UniProt O60341); test: Chemoprobe-based KDM1A target engagement in PBMCs; assay type: in vivo
[5] = Adverse events / TEAEs, MAD cohort; assay type: in vivo, human
[6] = Plasma pharmacokinetics, single ascending dose; assay type: in vivo, human; conditions: for Tmax / half-life / AUC(0-inf) / AUC(0-t) / Cmax / Vd/F: human, plasma
[7] = CSF pharmacokinetics substudy; assay type: in vivo, human; conditions: for Kp at 2 h / Kp at 6 h / Kp at 12 h / concentration at 2 h / concentration at 6 h / concentration at 12 h: male, human, oral; for Kp at 2 h / Kp at 6 h / Kp at 12 h: CSF / unbound plasma
In short: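 Open-label cohorts of healthy volunteers got a single oral dose of 2 or 4 mg. CSF and plasma were sampled predose and at preset timepoints, n = 3 subjects per timepoint. Levels were measured by GLP-validated LC-MS/MS: ethyl acetate liquid–liquid extraction, C18 column, positive ESI, deuterated internal standard. LLOQ was 50 pg/mL (CSF) and 10 pg/mL (plasma). Unbound plasma concentration was total corrected by an in vitro dialysis fraction unbound.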

## Nc1nnc(CN[C@@H]2C[C@H]2c2ccc(OCc3ccccc3)cc2)o1 [vafidemstat]
[1]; during the study
  Serious adverse events (SAEs): No SAEs
[1]; planned SAD or MAD (including older adult) cohorts
  Changes over time in hematological, biochemical, urinalysis parameters, vital signs, ECG values: No significant changes
[1]; three study stages (SAD, MAD, older adult), 120 AEs in total
  Number of AEs reported by subjects receiving vafidemstat: 90
[1]; volunteers treated with vafidemstat, three study stages, 108 TEAEs in total
  Number of TEAEs possibly or probably related to the study drug: 79
[2]
  NOAEL at 28 days: 0.2 mg/kg
[3]
  Sleeping or awakening patterns (LSEQ): did not disrupt sleeping or awakening patterns
  Somnolence and potential for abuse (VAS): did not provoke somnolence or reveal a potential for abuse
[3]; any dose level or parameter
  WCST or Sternberg test: No significant differences
[4]; SAD stage, subjects receiving vafidemstat
  Number of treatment-related AEs: 12
[4]; SAD, 0.2 mg, n = 6
  Number of TEAEs (% of total TEAEs): Headache: 1 (7.7) n (%)
  Number of TEAEs (% of total TEAEs): Total: 1 (7.7) n (%)
[4]; SAD, 0.6 mg, n = 6
  Number of TEAEs (% of total TEAEs): Euphoric mood: 1 (7.7) n (%)
  Number of TEAEs (% of total TEAEs): Feeling hot: 1 (7.7) n (%)
  Number of TEAEs (% of total TEAEs): Headache: 1 (7.7) n (%)
  Number of TEAEs (% of total TEAEs): Total: 3 (23.1) n (%)
[4]; SAD, 1.5 mg, n = 6
  Number of TEAEs (% of total TEAEs): Musculoskeletal stiffness: 1 (7.7) n (%)
  Number of TEAEs (% of total TEAEs): Paresthesia: 1 (7.7) n (%)
  Number of TEAEs (% of total TEAEs): Total: 2 (15.4) n (%)
[4]; SAD, 2.5 mg, n = 6
  Number of TEAEs (% of total TEAEs): Abdominal discomfort: 1 (7.7) n (%)
  Number of TEAEs (% of total TEAEs): Asthenia: 1 (7.7) n (%)
  Number of TEAEs (% of total TEAEs): Dry mouth: 1 (7.7) n (%)
  Number of TEAEs (% of total TEAEs): Total: 3 (23.1) n (%)
[4]; SAD, 4.0 mg, n = 6
  Number of TEAEs (% of total TEAEs): Blunted affect: 1 (7.7) n (%)
  Number of TEAEs (% of total TEAEs): Euphoric mood: 1 (7.7) n (%)
  Number of TEAEs (% of total TEAEs): Headache: 1 (7.7) n (%)
  Number of TEAEs (% of total TEAEs): Total: 3 (23.1) n (%)
KDM1A; MAD, at 108 h after first dose (12 h after last dose), PBMCs
  Maximum KDM1A TE values: up to 90%
KDM1A; SAD and MAD
  KDM1A binding in PBMCs: dose-dependent manner
KDM1A; SAD cohorts, 4 mg, at 12 h, PBMCs
  Maximum KDM1A TE: around 80%
KDM1A; at Cmax,ss of ~ 30 ng/mL and AUCss of ~ 500 ng·h/mL
  KDM1A TE peak versus plasma exposure: ~ 90%
KDM1A; older adult population, evaluable sample from a single individual
  KDM1A TE: 85.6%
[5]; MAD stage, healthy young volunteers, with vafidemstat
  Number of AEs related to the study treatment: 44
[5]; MAD, 0.2 mg/day, n = 6
  Number of TEAEs (% of total TEAEs): Asthenia: 2 (3.3) n (%)
  Number of TEAEs (% of total TEAEs): Dizziness postural: 1(1.6) n (%)
  Number of TEAEs (% of total TEAEs): Feeling hot: 1(1.6) n (%)
  Number of TEAEs (% of total TEAEs): Headache: 3 (4.9) n (%)
  Number of TEAEs (% of total TEAEs): Hematoma: 1 (1.6) n (%)
  Number of TEAEs (% of total TEAEs): Muscle spasms: 1(1.6) n (%)
  Number of TEAEs (% of total TEAEs): Palpitations: 1 (1.6) n (%)
  Number of TEAEs (% of total TEAEs): Total: 10 (16.4) n (%)
[5]; MAD, 0.6 mg/day, n = 6
  Number of TEAEs (% of total TEAEs): Apathy: 1 (1.6) n (%)
  Number of TEAEs (% of total TEAEs): Asthenia: 1 (1.6) n (%)
  Number of TEAEs (% of total TEAEs): Blunted affect: 2 (3.3) n (%)
  Number of TEAEs (% of total TEAEs): Daydreaming: 1 (1.6) n (%)
  Number of TEAEs (% of total TEAEs): Dyspepsia: 1 (1.6) n (%)
  Number of TEAEs (% of total TEAEs): Euphoric mood: 1 (1.6) n (%)
  Number of TEAEs (% of total TEAEs): Feeling drunk: 1 (1.6) n (%)
  Number of TEAEs (% of total TEAEs): Headache: 1 (1.6) n (%)
  Number of TEAEs (% of total TEAEs): Somnolence: 2 (3.3) n (%)
  Number of TEAEs (% of total TEAEs): Total: 11 (18.0) n (%)
[5]; MAD, 1.0 mg/day, n = 6
  Number of TEAEs (% of total TEAEs): Asthenia: 1 (1.6) n (%)
  Number of TEAEs (% of total TEAEs): Constipation: 1 (1.6) n (%)
  Number of TEAEs (% of total TEAEs): Dizziness postural: 1 (1.6) n (%)
  Number of TEAEs (% of total TEAEs): Dry mouth: 4 (6.5) n (%)
  Number of TEAEs (% of total TEAEs): Feeling cold: 3 (4.9) n (%)
  Number of TEAEs (% of total TEAEs): Headache: 2 (3.3) n (%)
  Number of TEAEs (% of total TEAEs): Nasopharyngitis: 1 (1.6) n (%)
  Number of TEAEs (% of total TEAEs): Total: 13 (21.3) n (%)
[5]; MAD, 1.5 mg/day, n = 6
  Number of TEAEs (% of total TEAEs): Dry mouth: 3 (4.9) n (%)
  Number of TEAEs (% of total TEAEs): Headache: 2 (3.3) n (%)
  Number of TEAEs (% of total TEAEs): Salivary hypersecretion: 1 (1.6) n (%)
  Number of TEAEs (% of total TEAEs): Somnolence: 1 (1.6) n (%)
  Number of TEAEs (% of total TEAEs): Total: 7 (11.5) n (%)
[5]; MAD, 2.5 mg/day, n = 6
  Number of TEAEs (% of total TEAEs): Dry mouth: 1 (1.6) n (%)
  Number of TEAEs (% of total TEAEs): Total: 1 (1.6) n (%)
[5]; MAD, 4.0 mg/day, n = 3
  Number of TEAEs (% of total TEAEs): Headache: 2 (3.3) n (%)
  Number of TEAEs (% of total TEAEs): Total: 2 (3.3) n (%)
[6]; SAD and MAD cohorts, plasma PK
  Variability, overall coefficient of variation: ≤ 30%
[6]; both, oral
  Tmax: 0.5 to 2 h
  half-life: 20 to 30 h
[6]; male, po, 0.2 mg
  AUC(0-inf): 30.9 ng·h/mL
  AUC(0-t): 28 ng·h/mL
  Cmax: 1.11 ng/mL
  Tmax: 2.75 h
  Vd/F: 260 L
  half-life: 28 h
[6]; male, po, 0.6 mg
  AUC(0-inf): 90.7 ng·h/mL
  AUC(0-t): 83.3 ng·h/mL
  Cmax: 3.21 ng/mL
  Tmax: 1.83 h
  Vd/F: 256 L
  half-life: 27 h
[6]; male, po, 1.5 mg
  AUC(0-inf): 428 ng·h/mL
  AUC(0-t): 297 ng·h/mL
  Cmax: 11.9 ng/mL
  Tmax: 0.92 h
  Vd/F: 213 L
  half-life: 41 h
[6]; male, po, 2.5 mg
  AUC(0-inf): 438 ng·h/mL
  AUC(0-t): 402 ng·h/mL
  Cmax: 18.8 ng/mL
  Tmax: 1.58 h
  Vd/F: 203 L
  half-life: 25 h
[6]; male, po, 4 mg
  AUC(0-inf): 568 ng·h/mL
  AUC(0-t): 550 ng·h/mL
  Cmax: 38 ng/mL
  Tmax: 1.71 h
  Vd/F: 204 L
  half-life: 20 h
[7]; CSF cohort, quantifiable CSF concentrations from 2 h post-dose
  Blood–brain barrier crossing: shown to cross the human blood–brain barrier
[7]; 2 mg
  Kp at 2 h: 0.78
  Kp at 6 h: 0.74
  Kp at 12 h: 0.92
[7]; 4 mg
  Kp at 2 h: 0.69
  Kp at 6 h: 0.83
  Kp at 12 h: 0.91
[7]; CSF, 2 mg
  concentration at 2 h: 0.239 ng/mL
  concentration at 6 h: 0.181 ng/mL
  concentration at 12 h: 0.17 ng/mL
[7]; CSF, 4 mg
  concentration at 2 h: 0.387 ng/mL
  concentration at 6 h: 0.734 ng/mL
  concentration at 12 h: 0.55 ng/mL
[7]; plasma (unbound), 2 mg
  concentration at 2 h: 0.316 ng/mL
  concentration at 6 h: 0.248 ng/mL
  concentration at 12 h: 0.186 ng/mL
[7]; plasma (unbound), 4 mg
  concentration at 2 h: 0.59 ng/mL
  concentration at 6 h: 0.871 ng/mL
  concentration at 12 h: 0.609 ng/mL
